# Active and inactive are the calls of the source. No cut-off for these calls is given here.
# Experiments:
# [1] = biological target: Aurora kinase B (Homo sapiens) (UniProt Q96GD4); assay: Inhibition of Aurora kinase B at 10 uM by luciferase assay
# Outline: (§1)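 Cell-free split-luciferase competitive binding assay. Cfluc-kinase fusion mRNA was co-translated with Fos-Nfluc mRNA in rabbit reticulocyte lysate at 30 °C for 90 min, frozen at −80 °C overnight and thawed on ice. Lysate held tracer 2 at 120 nM final and inhibitor at 10 μM final (DMSO), 1 h at room temperature. Luciferin reagent was added and luminescence read (1 s integration), in duplicate.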
# [2] = biological target: T1, Aurora kinase C (Homo sapiens) (UniProt Q9UQB9); assay: Inhibition of Aurora kinase C at 10 uM by luciferase assay; outline: as §1
# T1 sequence (whole entry): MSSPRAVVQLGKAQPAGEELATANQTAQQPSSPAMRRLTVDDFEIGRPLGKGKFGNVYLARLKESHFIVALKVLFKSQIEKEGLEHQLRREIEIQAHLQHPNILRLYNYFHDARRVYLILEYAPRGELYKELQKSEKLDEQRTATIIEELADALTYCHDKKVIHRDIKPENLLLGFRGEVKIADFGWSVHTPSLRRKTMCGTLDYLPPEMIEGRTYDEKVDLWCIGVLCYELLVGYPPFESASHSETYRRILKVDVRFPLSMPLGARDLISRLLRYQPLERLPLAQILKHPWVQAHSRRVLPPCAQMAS
# [3] = biological target: Protein kinase C eta type (Homo sapiens) (UniProt P24723); assay: Inhibition of Protein kinase C eta type at 10 uM by luciferase assay; outline: as §1
# Sequence of Protein kinase C eta type (Homo sapiens) (P24723 whole entry): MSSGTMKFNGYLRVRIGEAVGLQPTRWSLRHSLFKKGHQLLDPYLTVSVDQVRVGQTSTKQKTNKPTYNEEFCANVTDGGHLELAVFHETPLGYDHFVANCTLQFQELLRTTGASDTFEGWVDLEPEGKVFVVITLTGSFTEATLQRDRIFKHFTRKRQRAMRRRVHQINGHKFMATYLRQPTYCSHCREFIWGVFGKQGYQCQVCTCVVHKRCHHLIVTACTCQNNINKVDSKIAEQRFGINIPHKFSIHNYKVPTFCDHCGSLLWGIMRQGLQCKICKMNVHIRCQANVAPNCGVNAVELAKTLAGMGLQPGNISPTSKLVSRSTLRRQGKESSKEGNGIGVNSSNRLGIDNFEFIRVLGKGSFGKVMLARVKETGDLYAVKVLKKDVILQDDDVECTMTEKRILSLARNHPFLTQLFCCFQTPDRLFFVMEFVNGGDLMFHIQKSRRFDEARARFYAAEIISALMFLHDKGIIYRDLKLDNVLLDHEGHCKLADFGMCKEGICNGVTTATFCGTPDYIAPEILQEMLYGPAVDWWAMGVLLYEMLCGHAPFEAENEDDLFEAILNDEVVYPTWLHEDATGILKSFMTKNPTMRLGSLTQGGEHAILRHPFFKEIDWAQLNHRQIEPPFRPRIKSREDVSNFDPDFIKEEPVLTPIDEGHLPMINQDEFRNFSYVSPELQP
# [4] = Inhibition of Protein kinase A at 10 uM by luciferase assay; outline: as §1
# [5] = biological target: T2, Myotonin-protein kinase (Homo sapiens) (UniProt Q09013); assay: Inhibition of DMPK at 10 uM by luciferase assay; outline: as §1
# T2 sequence (whole entry): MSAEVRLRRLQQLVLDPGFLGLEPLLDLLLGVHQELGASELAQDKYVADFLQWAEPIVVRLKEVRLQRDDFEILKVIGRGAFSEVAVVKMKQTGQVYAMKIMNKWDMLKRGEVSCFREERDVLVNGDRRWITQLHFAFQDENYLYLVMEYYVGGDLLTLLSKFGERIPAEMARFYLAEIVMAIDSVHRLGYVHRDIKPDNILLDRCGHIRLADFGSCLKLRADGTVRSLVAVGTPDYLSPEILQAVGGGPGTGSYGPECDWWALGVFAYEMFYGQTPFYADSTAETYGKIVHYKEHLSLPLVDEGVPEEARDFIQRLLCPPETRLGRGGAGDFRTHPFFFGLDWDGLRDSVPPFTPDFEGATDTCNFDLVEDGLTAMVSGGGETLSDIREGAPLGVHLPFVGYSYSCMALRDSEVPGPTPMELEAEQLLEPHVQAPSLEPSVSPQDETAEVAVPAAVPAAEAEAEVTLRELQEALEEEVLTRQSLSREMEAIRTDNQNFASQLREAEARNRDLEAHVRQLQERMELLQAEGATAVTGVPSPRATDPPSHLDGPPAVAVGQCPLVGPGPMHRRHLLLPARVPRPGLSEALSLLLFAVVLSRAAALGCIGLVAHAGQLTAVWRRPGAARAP
# [6] = biological target: Serine/threonine-protein kinase 32B (Homo sapiens) (UniProt Q9NY57); assay: Inhibition of STK32B at 10 uM by luciferase assay; outline: as §1
# Sequence of Serine/threonine-protein kinase 32B (Homo sapiens) (Q9NY57 whole entry): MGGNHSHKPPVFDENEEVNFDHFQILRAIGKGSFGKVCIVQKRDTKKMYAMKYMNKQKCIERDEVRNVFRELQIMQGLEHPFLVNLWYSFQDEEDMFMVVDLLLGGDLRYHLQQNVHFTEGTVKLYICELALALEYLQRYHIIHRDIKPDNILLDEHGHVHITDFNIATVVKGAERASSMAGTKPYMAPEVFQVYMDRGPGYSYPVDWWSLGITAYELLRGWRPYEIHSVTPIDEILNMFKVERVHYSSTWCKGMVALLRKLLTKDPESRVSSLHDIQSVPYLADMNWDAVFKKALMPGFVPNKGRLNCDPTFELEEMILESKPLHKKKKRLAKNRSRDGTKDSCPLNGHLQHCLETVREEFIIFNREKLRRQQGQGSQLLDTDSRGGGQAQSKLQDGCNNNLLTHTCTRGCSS
# [7] = biological target: T3, Serine/threonine-protein kinase Sgk2 (Homo sapiens) (UniProt Q9HBY8); assay: Inhibition of SGK2 at 10 uM by luciferase assay; outline: as §1
# T3 sequence (whole entry): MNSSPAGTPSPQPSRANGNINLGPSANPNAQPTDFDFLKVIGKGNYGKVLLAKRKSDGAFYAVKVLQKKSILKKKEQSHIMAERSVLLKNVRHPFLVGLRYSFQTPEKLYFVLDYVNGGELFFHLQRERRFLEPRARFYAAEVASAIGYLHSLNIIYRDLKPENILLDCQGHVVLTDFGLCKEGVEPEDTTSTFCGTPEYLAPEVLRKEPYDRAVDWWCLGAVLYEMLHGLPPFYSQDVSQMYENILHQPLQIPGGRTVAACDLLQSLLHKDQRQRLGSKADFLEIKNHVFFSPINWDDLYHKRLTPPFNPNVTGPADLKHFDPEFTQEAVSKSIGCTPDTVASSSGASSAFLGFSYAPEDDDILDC
# [8] = biological target: Protein kinase C theta type (Homo sapiens) (UniProt Q04759); assay: Inhibition of Protein kinase C theta type at 10 uM by luciferase assay; outline: as §1
# Sequence of Protein kinase C theta type (Homo sapiens) (Q04759 whole entry, looked up): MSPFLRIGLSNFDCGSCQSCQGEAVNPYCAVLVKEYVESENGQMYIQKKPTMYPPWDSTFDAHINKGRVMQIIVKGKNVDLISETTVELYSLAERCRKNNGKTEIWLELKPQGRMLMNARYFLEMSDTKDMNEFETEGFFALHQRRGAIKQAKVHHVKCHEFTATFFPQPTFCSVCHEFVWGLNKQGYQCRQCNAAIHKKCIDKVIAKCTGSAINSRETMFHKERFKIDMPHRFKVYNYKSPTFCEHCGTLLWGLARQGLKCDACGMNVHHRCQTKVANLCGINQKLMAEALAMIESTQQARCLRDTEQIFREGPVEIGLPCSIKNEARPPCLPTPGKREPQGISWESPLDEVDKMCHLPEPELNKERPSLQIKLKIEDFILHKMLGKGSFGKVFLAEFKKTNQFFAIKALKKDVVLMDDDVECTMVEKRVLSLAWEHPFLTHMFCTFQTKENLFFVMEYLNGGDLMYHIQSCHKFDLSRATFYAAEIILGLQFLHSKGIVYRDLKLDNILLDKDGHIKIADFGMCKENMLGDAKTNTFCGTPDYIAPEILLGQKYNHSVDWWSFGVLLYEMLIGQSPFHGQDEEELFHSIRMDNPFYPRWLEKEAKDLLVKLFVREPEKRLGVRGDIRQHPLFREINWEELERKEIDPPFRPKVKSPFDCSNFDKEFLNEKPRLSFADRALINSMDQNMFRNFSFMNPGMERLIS
# [9] = biological target: T4, Protein kinase C epsilon type (Homo sapiens) (UniProt Q02156); assay: Inhibition of Protein kinase C epsilon type at 10 uM by luciferase assay
# T4 sequence (whole entry): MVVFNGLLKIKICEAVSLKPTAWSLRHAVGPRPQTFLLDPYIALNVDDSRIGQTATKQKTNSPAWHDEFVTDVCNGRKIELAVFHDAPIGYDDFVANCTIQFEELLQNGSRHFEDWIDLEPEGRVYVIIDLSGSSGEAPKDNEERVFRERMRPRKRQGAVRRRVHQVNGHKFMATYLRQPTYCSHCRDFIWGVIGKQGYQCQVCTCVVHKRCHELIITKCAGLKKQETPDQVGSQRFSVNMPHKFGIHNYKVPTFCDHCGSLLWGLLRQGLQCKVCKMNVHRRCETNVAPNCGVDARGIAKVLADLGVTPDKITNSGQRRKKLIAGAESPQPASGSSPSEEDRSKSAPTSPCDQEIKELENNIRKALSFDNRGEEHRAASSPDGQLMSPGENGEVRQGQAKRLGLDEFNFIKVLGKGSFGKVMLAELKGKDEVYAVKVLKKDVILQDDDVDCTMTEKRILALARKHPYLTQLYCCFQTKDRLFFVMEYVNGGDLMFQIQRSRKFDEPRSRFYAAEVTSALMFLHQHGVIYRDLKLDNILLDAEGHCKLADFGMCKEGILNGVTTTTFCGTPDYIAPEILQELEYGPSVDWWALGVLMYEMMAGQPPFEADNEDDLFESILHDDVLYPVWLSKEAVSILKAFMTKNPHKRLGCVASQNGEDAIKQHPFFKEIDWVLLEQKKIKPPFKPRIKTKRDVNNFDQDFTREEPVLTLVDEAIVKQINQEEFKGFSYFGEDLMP
# Outline: (§2)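 Cell-free split-firefly-luciferase competitive binding assay: Cfluc-kinase fusion mRNA co-translated with Fos-Nfluc mRNA in rabbit reticulocyte lysate, 30 °C for 90 min, then frozen at −80 °C and thawed on ice. Luminescence read after luciferin reagent, in duplicate. Percent inhibition = 1 − (background-subtracted signal ÷ DMSO positive control).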
# [10] = biological target: T5, cAMP-dependent protein kinase catalytic subunit PRKX (Homo sapiens) (UniProt P51817); assay: Inhibition of PRKX at 10 uM by luciferase assay; outline: as §1
# T5 sequence (whole entry): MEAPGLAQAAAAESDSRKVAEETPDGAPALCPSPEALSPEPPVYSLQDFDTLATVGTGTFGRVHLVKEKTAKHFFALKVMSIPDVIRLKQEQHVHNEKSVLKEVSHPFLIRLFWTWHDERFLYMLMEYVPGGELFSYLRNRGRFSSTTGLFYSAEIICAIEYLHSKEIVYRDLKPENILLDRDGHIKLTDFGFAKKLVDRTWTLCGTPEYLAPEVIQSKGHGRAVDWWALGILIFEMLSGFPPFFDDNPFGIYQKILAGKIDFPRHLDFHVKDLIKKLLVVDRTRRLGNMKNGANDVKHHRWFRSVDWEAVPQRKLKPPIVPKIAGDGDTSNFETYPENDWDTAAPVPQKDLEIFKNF
# [11] = biological target: T6, Serine/threonine-protein kinase Sgk3 (Homo sapiens) (UniProt Q96BR1); assay: Inhibition of SGK3 at 10 uM by luciferase assay; outline: as §1
# T6 sequence (whole entry): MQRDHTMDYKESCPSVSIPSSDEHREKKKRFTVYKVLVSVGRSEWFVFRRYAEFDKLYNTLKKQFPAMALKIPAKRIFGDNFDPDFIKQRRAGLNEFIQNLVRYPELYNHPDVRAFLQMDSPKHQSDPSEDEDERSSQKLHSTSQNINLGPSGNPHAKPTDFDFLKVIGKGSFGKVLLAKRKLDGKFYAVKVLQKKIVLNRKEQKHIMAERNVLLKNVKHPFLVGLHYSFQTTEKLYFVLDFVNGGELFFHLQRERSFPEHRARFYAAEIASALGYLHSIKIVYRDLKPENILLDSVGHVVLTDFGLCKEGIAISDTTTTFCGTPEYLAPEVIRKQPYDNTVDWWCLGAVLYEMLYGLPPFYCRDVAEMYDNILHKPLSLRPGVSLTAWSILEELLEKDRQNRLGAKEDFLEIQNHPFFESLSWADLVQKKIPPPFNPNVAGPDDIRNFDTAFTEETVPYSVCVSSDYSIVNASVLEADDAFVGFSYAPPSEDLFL
# [12] = biological target: Protein kinase C gamma type (Homo sapiens) (UniProt P05129); assay: Inhibition of Protein kinase C gamma type at 10 uM by luciferase assay; outline: as §2
# [13] = biological target: RAC-gamma serine/threonine-protein kinase (Homo sapiens) (UniProt Q9Y243); assay: Inhibition of AKT3 at 10 uM by luciferase assay; outline: as §2
# Sequence of RAC-gamma serine/threonine-protein kinase (Homo sapiens) (Q9Y243 whole entry): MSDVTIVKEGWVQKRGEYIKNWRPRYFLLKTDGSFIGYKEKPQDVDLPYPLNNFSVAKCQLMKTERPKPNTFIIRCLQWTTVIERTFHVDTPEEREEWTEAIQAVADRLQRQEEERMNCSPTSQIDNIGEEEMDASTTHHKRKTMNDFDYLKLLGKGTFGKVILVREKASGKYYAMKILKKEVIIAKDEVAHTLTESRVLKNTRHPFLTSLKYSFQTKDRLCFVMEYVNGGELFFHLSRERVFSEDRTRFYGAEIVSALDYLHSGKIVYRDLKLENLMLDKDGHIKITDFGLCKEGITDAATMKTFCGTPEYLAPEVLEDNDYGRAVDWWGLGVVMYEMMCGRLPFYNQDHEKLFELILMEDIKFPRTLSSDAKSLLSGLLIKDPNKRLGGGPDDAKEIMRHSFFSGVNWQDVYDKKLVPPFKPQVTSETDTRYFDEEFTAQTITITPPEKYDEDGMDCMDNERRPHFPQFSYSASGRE
# [14] = biological target: RAC-beta serine/threonine-protein kinase (Homo sapiens) (UniProt P31751); assay: Inhibition of AKT2 at 10 uM by luciferase assay; outline: as §2
# Sequence of RAC-beta serine/threonine-protein kinase (Homo sapiens) (P31751 whole entry): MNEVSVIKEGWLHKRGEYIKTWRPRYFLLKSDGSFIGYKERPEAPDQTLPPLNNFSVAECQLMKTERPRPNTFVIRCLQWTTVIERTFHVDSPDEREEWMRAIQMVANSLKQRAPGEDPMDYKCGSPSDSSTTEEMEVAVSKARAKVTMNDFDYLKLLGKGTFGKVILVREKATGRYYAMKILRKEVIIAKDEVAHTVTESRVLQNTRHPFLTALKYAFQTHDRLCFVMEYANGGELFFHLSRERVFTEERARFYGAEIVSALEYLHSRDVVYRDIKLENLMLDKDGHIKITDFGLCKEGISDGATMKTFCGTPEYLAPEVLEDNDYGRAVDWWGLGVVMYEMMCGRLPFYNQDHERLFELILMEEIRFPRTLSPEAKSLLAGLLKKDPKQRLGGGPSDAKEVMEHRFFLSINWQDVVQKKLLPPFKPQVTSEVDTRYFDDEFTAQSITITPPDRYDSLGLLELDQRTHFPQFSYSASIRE
# [15] = biological target: RAC-alpha serine/threonine-protein kinase (Homo sapiens) (UniProt P31749); assay: Inhibition of AKT1 at 10 uM by luciferase assay; outline: as §2
# Sequence of RAC-alpha serine/threonine-protein kinase (Homo sapiens) (P31749 whole entry): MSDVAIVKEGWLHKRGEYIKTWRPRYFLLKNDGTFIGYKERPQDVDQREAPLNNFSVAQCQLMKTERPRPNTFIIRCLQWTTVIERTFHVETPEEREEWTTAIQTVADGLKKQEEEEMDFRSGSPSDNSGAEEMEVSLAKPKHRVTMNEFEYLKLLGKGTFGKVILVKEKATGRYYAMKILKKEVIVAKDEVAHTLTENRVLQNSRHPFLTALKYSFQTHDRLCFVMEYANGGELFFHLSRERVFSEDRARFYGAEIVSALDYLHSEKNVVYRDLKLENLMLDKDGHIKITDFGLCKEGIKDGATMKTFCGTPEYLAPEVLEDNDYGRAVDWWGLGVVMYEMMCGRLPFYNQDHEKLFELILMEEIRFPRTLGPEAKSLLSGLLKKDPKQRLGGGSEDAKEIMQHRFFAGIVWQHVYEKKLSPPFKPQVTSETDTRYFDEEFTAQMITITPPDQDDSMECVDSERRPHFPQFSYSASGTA
# [16] = biological target: Protein kinase C delta type (Homo sapiens) (UniProt Q05655); assay: Inhibition of Protein kinase C delta type at 10 uM by luciferase assay; outline: as §2
# Sequence of Protein kinase C delta type (Homo sapiens) (Q05655 whole entry, looked up): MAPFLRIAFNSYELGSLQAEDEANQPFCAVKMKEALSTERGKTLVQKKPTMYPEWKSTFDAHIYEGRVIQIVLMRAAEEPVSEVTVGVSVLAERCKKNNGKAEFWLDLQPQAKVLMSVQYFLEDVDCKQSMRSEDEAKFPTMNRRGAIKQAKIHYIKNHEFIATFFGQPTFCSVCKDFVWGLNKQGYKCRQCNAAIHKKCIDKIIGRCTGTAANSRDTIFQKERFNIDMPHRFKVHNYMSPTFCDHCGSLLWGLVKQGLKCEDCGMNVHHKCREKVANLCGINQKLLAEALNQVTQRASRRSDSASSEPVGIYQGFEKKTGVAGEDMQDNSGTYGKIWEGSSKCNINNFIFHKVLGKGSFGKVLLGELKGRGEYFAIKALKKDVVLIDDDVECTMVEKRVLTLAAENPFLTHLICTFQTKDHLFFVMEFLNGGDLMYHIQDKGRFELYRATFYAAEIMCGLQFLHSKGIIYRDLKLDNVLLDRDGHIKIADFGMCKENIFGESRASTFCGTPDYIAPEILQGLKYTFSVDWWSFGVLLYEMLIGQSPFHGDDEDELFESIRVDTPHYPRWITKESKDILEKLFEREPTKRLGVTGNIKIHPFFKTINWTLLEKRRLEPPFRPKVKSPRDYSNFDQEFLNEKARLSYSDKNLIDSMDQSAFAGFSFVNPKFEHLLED
# Sequence of Aurora kinase B (Homo sapiens) (Q96GD4 whole entry, the tested form may be a part): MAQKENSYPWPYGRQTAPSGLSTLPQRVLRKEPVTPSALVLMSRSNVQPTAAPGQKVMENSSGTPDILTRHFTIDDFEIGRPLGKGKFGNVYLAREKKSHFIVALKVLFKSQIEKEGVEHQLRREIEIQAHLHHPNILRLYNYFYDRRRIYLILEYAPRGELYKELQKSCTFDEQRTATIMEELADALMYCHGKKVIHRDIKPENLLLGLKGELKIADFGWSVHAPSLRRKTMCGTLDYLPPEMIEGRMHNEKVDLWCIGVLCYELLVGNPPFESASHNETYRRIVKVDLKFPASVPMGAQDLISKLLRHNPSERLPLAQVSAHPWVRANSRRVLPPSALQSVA
compound,measurement,setting,value
COc1cc2c(Nc3ccc(NC(=O)c4ccccc4)cc3)ncnc2cc1OCCCN1CCOCC1,inhibition,[1],> 50%
same,inhibition,[2],> 50%
NC(=O)Nc1sc(-c2ccc(F)cc2)cc1C(N)=O,inhibition,[1],> 25%
same,inhibition,[2],> 25%
same,inhibition,[3],Active
Cc1ccc(-c2nn(C(C)(C)C)c3ncnc(N)c23)cc1,inhibition,[4],19%
same,inhibition,[5],32%
same,inhibition,[6],> 40%
O=C(c1ccc(Nc2nccc(-c3cc4ccccc4s3)n2)cc1)N1CCC(N2CCCC2)CC1,inhibition,[7],> 60%
same,inhibition,[1],> 29%
same,inhibition,[8],> 29%
same,inhibition,[9],> 29%
same,inhibition,[10],> 29%
same,inhibition,[11],> 60%
same,inhibition,[3],83%
CN(C)CCCn1cc(C2=C(c3c[nH]c4ccccc34)C(=O)NC2=O)c2ccccc21,inhibition,[8],inactive
same,inhibition,[12],inactive
same,inhibition,[3],inactive
COc1cc2ncn(-c3cc(OCc4ccccc4C(F)(F)F)c(C(N)=O)s3)c2cc1OC,inhibition,[1],> 25%
same,inhibition,[2],> 25%
Fc1ccc(Cl)cc1-c1nc(Nc2ccncc2)c2nccnc2n1,inhibition,[13],> 25%
same,inhibition,[8],> 25%
same,inhibition,[14],> 25%
same,inhibition,[15],> 25%
same,inhibition,[9],> 25%
same,inhibition,[3],> 25%
CC(C)(C)n1nc(-c2ccc(Cl)cc2)c2c(N)ncnc21,inhibition,[4],19%
same,inhibition,[5],32%
same,inhibition,[6],> 40%
CO[C@@H]1[C@H](N(C)C(=O)c2ccccc2)C[C@H]2O[C@]1(C)n1c3ccccc3c3c4c(c5c6ccccc6n2c5c31)C(=O)NC4,inhibition,[6],Active
O=S(=O)(NCCNC/C=C/c1ccc(Br)cc1)c1cccc2cnccc12,inhibition,[7],20%
same,inhibition,[8],20%
same,inhibition,[4],> 65%
same,inhibition,[10],> 65%
same,inhibition,[11],20%
same,inhibition,[3],20%
C[C@@H](N)[C@H]1CC[C@H](C(=O)Nc2ccncc2)CC1,inhibition,[10],Active
O=C1NC(=O)c2cc(Nc3ccc(F)cc3)c(Nc3ccc(F)cc3)cc21,inhibition,[5],30%
same,inhibition,[12],22%
Cn1cc(C2=C(c3cn(CCCSC(=N)N)c4ccccc34)C(=O)NC2=O)c2ccccc21,inhibition,[8],47%
same,inhibition,[16],47%
same,inhibition,[9],47%
same,inhibition,[12],47%
same,inhibition,[3],47%
O=S(=O)(c1cccc2c(Cl)cccc12)N1CCCNCC1,inhibition,[10],inactive
Cc1[nH]c(/C=C2\C(=O)Nc3ccc(S(=O)(=O)Cc4c(Cl)cccc4Cl)cc32)c(C)c1C(=O)N1CCC[C@@H]1CN1CCCC1,inhibition,[1],> 25%
same,inhibition,[2],> 25%
O=S(=O)(c1cccc2c(O)nccc12)N1CCCNCC1,inhibition,[10],Active
O=C1NC(=O)c2c1c1c3ccccc3n3c1c1c2c2ccccc2n1C1CCC3O1,inhibition,[7],> 60%
O=C1NC(=O)c2c1c1c3ccccc3[nH]c1c1[nH]c3ccccc3c21,inhibition,[13],inactive
same,inhibition,[16],inactive
same,inhibition,[14],inactive
same,inhibition,[15],inactive
same,inhibition,[9],inactive
same,inhibition,[12],inactive
O=S(=O)(c1cccc2cnccc12)N1CCCNCC1,inhibition,[4],Active
same,inhibition,[10],Active

# — ChEMBL document CHEMBL2086354, “Testing the promiscuity of commercial kinase inhibitors against the AGC kinase group using a split-luciferase screen” (J Med Chem, 2012)
